In the library only some 3.5% were active in any assay of this set; here they are far more common.
MrgX1 antag – antagonists of human MrgX1 receptor, primary screen, HEK293 cells, Fluo-4 calcium flux. Mas-related G-protein coupled receptor member X1 (Homo sapiens), Q96LB2. BAM8-22 antagonism; hits give low values. B-score at 10 µM. actives 1.3% (n = 310,000);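 active = calcium-response B-score plate-corrected more than 3 library SD below zero, starting fluorescence within 5 deviations, no agonist response on first addition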;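 note: peak minus trough fluorescence over baseline after final BAM8-22 challenge near maximal dose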
Target sequence (Q96LB2 whole entry, looked up): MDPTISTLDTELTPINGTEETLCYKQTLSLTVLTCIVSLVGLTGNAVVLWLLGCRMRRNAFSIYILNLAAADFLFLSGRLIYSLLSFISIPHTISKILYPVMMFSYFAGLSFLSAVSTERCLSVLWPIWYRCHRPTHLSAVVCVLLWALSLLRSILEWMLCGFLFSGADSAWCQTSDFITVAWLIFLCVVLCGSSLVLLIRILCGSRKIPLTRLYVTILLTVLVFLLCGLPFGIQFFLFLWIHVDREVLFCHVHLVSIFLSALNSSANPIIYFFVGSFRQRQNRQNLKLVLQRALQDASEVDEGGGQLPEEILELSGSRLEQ
RGS4 pot – RGS4 potentiators or activators, primary screen, cell-based, HEK293 M3R inducible RGS4, calcium flux; carbachol calcium flux Fluo4; hits give low values; B-score at 10 µM; actives 0.92% (n = 310,000);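 active = B-score of the integrated calcium signal more than 4 SD below the library mean, with starting fluorescence not abnormally high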;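 note: negative B-score means reduced calcium response which marks RGS4 activation or potentiation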
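Reagent: ECmax carbachol challenge; Test system: M3R-expressing HEK293 line, RGS4 induced by doxycycline; Schedule: overnight RGS4 induction, 30 min dye load 37 °C, 20 min compound RT; Detection: calcium dye Fluo4 fluorescence; Read-out: Agonist-evoked peak-minus-minimum fluorescence over baseline, integrated ratio, B score.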
MrgX1 ag – agonists of human MrgX1 receptor, primary screen, HEK293 cells, Fluo-4 calcium flux | Mas-related G-protein coupled receptor member X1 (Homo sapiens), Q96LB2 | Fluo-4 calcium fluorescence, agonist mode; hits give high values | B-score at 10 µM | actives 0.44% (n = 310,000) | AID 588627, 2011;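 active = calcium response B-score plate-corrected fluorescence ratio at least 3 library SD, with starting fluorescence B-score inside 5 SD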
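Test system: HEK293 cells stably expressing human MrgX1 receptor; amount: 15,000 cells per well; doses: compound delivered in addition one of three; times: overnight plating before 1 h dye loading; detection: Fluo-4 NW calcium-flux fluorescence, kinetic read; read-out basis: B-scored fluorescence response ratio; controls: positive and negative controls per plate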
RGS4 inh – RGS4 inhibitors, primary screen, cell-based, HEK293 M3R inducible RGS4, calcium flux; Regulator of G-protein signaling 4 (Homo sapiens), P49798; Fluo-4 calcium flux; hits give high values; triggered by carbachol at its EC20; B-score at 10 µM; actives 0.45% (n = 310,000);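 active = B-score, a plate-corrected calcium signal, over three deviations above library mean, with baseline fluorescence within five deviations of library mean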;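 note: RGS4 expression induced by doxycycline in cells with stable M3 receptor; B-score is computed from the integrated fluorescence ratio over baseline after carbachol; higher B-score means a larger calcium signal and so more RGS4 inhibition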
Target sequence (P49798 whole entry, looked up): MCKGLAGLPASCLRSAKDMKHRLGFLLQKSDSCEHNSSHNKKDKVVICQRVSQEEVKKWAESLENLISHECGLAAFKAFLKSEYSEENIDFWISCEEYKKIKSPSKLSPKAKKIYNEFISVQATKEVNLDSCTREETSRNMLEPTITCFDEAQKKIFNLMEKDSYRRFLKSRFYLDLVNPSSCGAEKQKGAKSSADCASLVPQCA
MrgX1 allo act – positive allosteric modulators of MrgX1, primary screen, HEK293 cells, Fluo-4 calcium flux; Mas-related G-protein coupled receptor member X1 (Homo sapiens), Q96LB2; FDSS; hits give high values; B-score at 10 µM; actives 0.63% (n = 310,000);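 active = plate-corrected calcium response at least 3 library SD above typical, normal starting fluorescence, not activating the receptor alone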;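 note: compound read alongside a low EC10 to EC30 dose of BAM8-22 agonist; peak minus trough fluorescence over baseline measured at the second addition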
MrgX1 ag confirm – MrgX1 receptor agonists, duplicate retest, confirmation, HEK293 cells, Fluo-4 calcium flux; shares compounds with MrgX1 ag; Fluo-4 calcium fluorescence, FDSS; activation, % at 10 µM; actives 78% (n = 600); AID 602412, 2012;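 active = calcium signal rise, corrected for plate position, at least 3 library SD high, with starting brightness within 5 such deviations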
HEK293 Ca flux – nonspecific calcium signal in parental HEK293, confirmation, counter-screen for MrgX1 antagonist project, parental HEK293 cells, Fluo-4 calcium flux; shares compounds with MrgX1 antag; Fluo-4 calcium fluorescence, FDSS; fluorescence ratio F(max-min)/F0 at 10 µM; actives 2% (n = 4,000);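 active = duplicate-averaged calcium fluorescence ratio at least three times the standard deviation of buffer wells, a nonspecific response in parental cells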
HEK293 Ca counter – calcium response in parental HEK293 cells, primary screen, counter-screen for MrgX1 allosteric activator project, cell-based, Fluo-4 calcium flux, duplicate | shares compounds with MrgX1 antag | Fluo-4 fluorescence ratio; hits give high values | fluorescence ratio F(max-min)/F0 at 10 µM | actives 0.4% (n = 4,000) | AID 624114, 2012;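 active = calcium fluorescence ratio, averaged over duplicates, at least 3 SD of the buffer-well ratio, meaning a nonspecific response in receptor-free cells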;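 note: untransfected parental HEK293 lacking MrgX1 used as counterscreen for MrgX1 allosteric activators; fluorescence change taken during the second addition on a kinetic imager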
HEK293 Ca cntr2 – calcium response in parental HEK293 cells, primary screen, counter-screen for MrgX1 agonist project, cell-based, Fluo-4 calcium flux, duplicate, agonist mode. shares compounds with MrgX1 antag. Fluo-4 calcium fluorescence (FDSS); hits give high values. fluorescence ratio F(max-min)/F0 at 10 µM. actives 8.7% (n = 4,000). AID 624115, 2012;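 active = calcium fluorescence ratio at least three times the spread of buffer wells, meaning a non-specific response in parental cells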
* marks the source's active call; other numbers are inactive results; i = inactive; . = no result given.

SMILES	MrgX1 antag	RGS4 pot	MrgX1 ag	RGS4 inh	MrgX1 allo act	MrgX1 ag confirm	HEK293 Ca flux	HEK293 Ca counter	HEK293 Ca cntr2
Oc1c(C(c2ccccn2)N2CCCCC2)cc(Cl)c2cccnc12 (stereo unspecified)	i	i	32*	i	i	97%*	i	i	i
O=S(=O)(Nc1cccc(-c2ccc3nncn3n2)c1)c1cc(F)ccc1F	i	i	45*	i	i	204%*	i	i	i
O=C(NCc1ccco1)Nc1ccc(Br)cc1	i	i	i	i	i	.	.	.	.
CN1C(=O)[C@@H]2C[C@@]3([C@@]45C[C@H]6C(=O)N(C)[C@@H](Cc7ccccc7)C(=O)N6[C@@H]4Nc4ccccc45)c4ccccc4N[C@H]3N2C(=O)[C@@H]1Cc1ccccc1	i	i	i	i	i	.	.	.	.
CCCCS(=O)(=O)Nc1ccc2c(c1)ncn2C1CCCCC1	i	i	35*	i	i	214%*	i	i	51*
OC(C#Cc1ccccn1)c1cccs1 (stereo unspecified)	i	i	44*	i	i	i	i	i	i
CCOc1cccc(-c2c(C(=O)N/N=C(\C)c3ccncc3)nnn2-c2nonc2N)c1	i	i	i	i	i	.	.	.	.
CCOC(=O)CNc1nc(-c2ccncc2)nc2ccccc12	i	.	56*	.	i	236%*	i	i	47*
Cc1ccc(C(=O)Nn2c(O)c(C=C3N=c4ccccc4=N3)sc2=S)cc1	i	i	i	i	i	.	.	.	.
O=C(C1CC1)N1N=C(c2ccccc2)CC1(O)C(F)(F)F (stereo unspecified)	i	i	i	i	i	.	.	.	.
Clc1cccc(CSc2ncn(-c3ccccc3)n2)c1	i	i	i	i	i	.	.	.	.
Cc1[nH]c2ccccc2c1-c1nc(N)sc1C	i	i	38*	i	i	i	i	i	i
Cc1cc([N+](=O)[O-])nn1CC(=O)N(C)C1CCCCC1	i	i	i	i	i	.	.	.	.
O=C(NCc1ccccn1)c1ccc2nc(C3CCCCC3)oc2c1	i	i	i	i	i	.	.	.	.
O=C(CCl)N(c1ccc(Cl)cc1)c1c[nH]c2ccccc12	i	i	30*	i	i	146%*	i	i	i
CSc1nnc2n(C)c3c(c(=O)n12)C1(CCCC1)Cc1ccccc1-3	i	i	i	i	i	.	.	.	.
Oc1ccccc1-c1nnc2n1CCCCC2	i	i	27*	i	i	i	i	i	i
O=C(O)c1ccc(-c2ccc(/C=c3/sc4nc5ccccc5n4c3=O)o2)cc1Cl	i	i	81*	i	i	465%*	0.13*	i	104*
CC(=O)Nc1ccc(S(=O)(=O)Nc2ccc(S(=O)(=O)N3CCCC3)cc2)cc1	i	i	i	i	i	.	.	.	.
Cc1onc(-c2ccccc2)c1C(=O)NNC(=S)NC(=O)/C=C/c1ccccc1	i	i	95*	i	i	455%*	i	i	72*
Cn1c(=O)c2[nH]c(C3CCCC3)nc2n(C)c1=O	i	i	36*	i	i	i	i	i	i
Cc1onc(-c2ccccc2)c1C(=O)NNC(=S)NC(=O)c1ccc(Br)cc1	i	i	86*	i	i	705%*	i	i	138*
O=C1CCCCCN1Sc1ccccc1	i	i	30*	i	i	123%*	i	i	i
O=C(Cn1cnc2c(nnn2Cc2ccc(F)cc2)c1=O)NCc1ccc(F)cc1	i	i	i	i	i	.	.	.	.
Cc1ccc(S(=O)(=O)NCC(=O)N(CC(=O)NCC2CCCO2)Cc2ccccc2Cl)cc1 (stereo unspecified)	i	i	i	i	i	.	.	.	.
SMILES	MrgX1 antag	RGS4 pot	MrgX1 ag	RGS4 inh	MrgX1 allo act	MrgX1 ag confirm	HEK293 Ca flux	HEK293 Ca counter	HEK293 Ca cntr2
Cc1ccccc1C(=O)NNC(=S)NC(=O)c1ccc(Cl)cc1Cl	i	-10*	172*	i	i	776%*	i	i	154*
COc1ccc(/C=N/NC(=O)c2ccc(N(C)S(=O)(=O)c3ccccc3)cc2)c(OC)c1	i	i	i	i	i	.	.	.	.
Cc1ccc(C(=O)NNC(=S)NC(=O)c2ccc(Cl)cc2Cl)cc1	i	i	131*	i	i	585%*	i	i	116*
CC(C)c1ccc(OCC(=O)N(Cc2ccccc2)c2ccccn2)cc1	i	i	i	i	i	.	.	.	.
CCn1c(=O)c(C(=O)CN2CCN(S(=O)(=O)c3ccc(C)cc3C)CC2)c(N)n(Cc2ccccc2)c1=O	i	i	i	i	i	.	.	.	.
NCCC(=O)N1c2ccccc2Sc2ccc(Cl)cc21	i	i	79*	i	i	244%*	i	i	i
CCn1c(=O)c(C(=O)CN2CCN(S(=O)(=O)c3ccccc3)CC2)c(N)n(Cc2ccccc2)c1=O	i	i	27*	i	i	188%*	i	i	i
COc1ccc(/C=C/C(=O)CC(O)(c2ccccc2)C(F)(F)F)cc1 (stereo unspecified)	i	i	i	i	i	.	.	.	.
COc1ccc(OC)c(NC(=O)Nc2c(O)ccc3ccccc23)c1	i	i	29*	i	i	i	i	i	i
O=c1c2cc(Br)ccc2nc(-c2cccc(C(F)(F)F)c2)n1O	i	i	119*	i	i	620%*	i	i	144*
COc1ccc(C2(O)C(=O)Nc3ccc(C)cc32)cc1OC (stereo unspecified)	i	i	i	i	i	.	.	.	.
Cc1ccc(NC(=O)CCC(=O)NNC(=O)NC2CCCCC2)c(C)c1	i	i	i	i	i	.	.	.	.

Screening data deposited in PubChem BioAssay by Johns Hopkins Ion Channel Center.
